Measurements as given in ChEMBL document CHEMBL1124863, “Antiandrogenic steroidal sulfonylpyrazoles” (1990).
Active and inactive are the calls of the source. The calls are words filed in the database; no cut-off is given here.

Assays:
Rattus norvegicus = species: Rattus norvegicus; experiment: Antiandrogenic activity as the dose required to inhibit testosterone propionate-induced rat ventral prostate weight gain in castrated immature rat by 50%.; assay type: functional, Prostate gland
In short: (§1)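 Weanling male Sprague-Dawley rats castrated; dosing began 1 week later, grouped by body weight. […] Rats weighed and killed the next day; ventral prostate removed, blotted, weighed. ED50 read graphically as dose halving TP-stimulated prostate weight gain.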

[1] = target: T1, Androgen receptor (Rattus norvegicus) (UniProt P15207); details: Prostate gland
T1 sequence (whole entry): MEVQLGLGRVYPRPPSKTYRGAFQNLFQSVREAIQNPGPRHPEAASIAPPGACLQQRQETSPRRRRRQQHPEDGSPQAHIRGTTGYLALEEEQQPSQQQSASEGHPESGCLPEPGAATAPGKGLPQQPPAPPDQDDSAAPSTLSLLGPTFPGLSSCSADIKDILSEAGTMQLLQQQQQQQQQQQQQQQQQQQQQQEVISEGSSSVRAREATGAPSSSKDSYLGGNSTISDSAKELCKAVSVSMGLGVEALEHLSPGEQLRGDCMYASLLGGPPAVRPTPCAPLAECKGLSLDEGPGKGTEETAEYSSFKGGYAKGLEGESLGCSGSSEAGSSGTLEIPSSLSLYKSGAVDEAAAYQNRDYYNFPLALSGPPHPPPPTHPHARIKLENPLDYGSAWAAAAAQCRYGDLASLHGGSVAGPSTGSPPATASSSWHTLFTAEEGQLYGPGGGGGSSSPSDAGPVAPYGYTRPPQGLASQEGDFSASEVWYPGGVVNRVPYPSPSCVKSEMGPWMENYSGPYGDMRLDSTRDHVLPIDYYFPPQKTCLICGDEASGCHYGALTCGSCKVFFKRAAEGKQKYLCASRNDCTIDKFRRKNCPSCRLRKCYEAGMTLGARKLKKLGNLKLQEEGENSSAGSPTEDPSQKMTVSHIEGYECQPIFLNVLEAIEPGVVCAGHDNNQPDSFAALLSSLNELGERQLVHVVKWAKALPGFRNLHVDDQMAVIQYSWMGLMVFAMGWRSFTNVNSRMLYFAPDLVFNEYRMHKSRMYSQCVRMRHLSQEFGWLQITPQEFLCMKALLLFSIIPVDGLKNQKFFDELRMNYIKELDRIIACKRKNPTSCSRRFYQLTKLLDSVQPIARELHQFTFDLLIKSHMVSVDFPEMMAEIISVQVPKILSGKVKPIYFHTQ

[2] = target: T1, Androgen receptor (Rattus norvegicus); experiment: Anti-androgenic activity, inhibition of testosterone propionate induced rat ventral prostate (castrated immature rat) weight gain; assay type: functional; details: Prostate gland; in short: as §1
[3] = Rattus norvegicus, Prostate gland, read-out: ED50

Structure (SMILES)	ED50 (Rattus norvegicus; [3]) [mg/kg]	Increase [1]	further results
C#C[C@]1(O)CCC2C3CCC4=C(C)c5nn(S(C)(=O)=O)cc5C[C@]4(C)C3CC[C@@]21C (stereo partly specified)	14	inactive	–
CC(=O)[C@@]1(O)CC[C@H]2[C@@H]3C=C(Cl)C4=CC(=O)[C@@H]5C[C@@H]5[C@]4(C)[C@H]3CC[C@@]21C [CYPROTERONE]	87	–	–
C#C[C@]1(O)CC[C@H]2[C@@H]3CC[C@H]4Cc5nn(S(C)(=O)=O)cc5C[C@]4(C)[C@H]3CC[C@@]21C (stereo in doubt; 28) [ZANOTERONE]	–	–	ED50 (Rattus norvegicus): 40 mg/kg
CC1=C2CCC3C(CC[C@@]4(C)C3CC[C@]4(C)O)[C@@]2(C)Cc2cn(S(C)(=O)=O)nc21 (stereo partly specified)	3	inactive	–
C#C[C@]1(O)CCC2C3CC[C@H]4Cc5nn(S(=O)(=O)CCC)cc5C[C@]4(C)C3CC[C@@]21C (stereo partly specified)	< 100	–	–
C#C[C@]1(O)CCC2C3CC[C@H]4Cc5c(c[nH][n+]5S(C)(=O)=O)C[C@]4(C)C3CC[C@@]21C (stereo partly specified)	> 100	inactive	–
C#C[C@]1(O)CC[C@H]2[C@@H]3CC[C@H]4Cc5nn(S(C)(=O)=O)cc5C[C@]4(C)[C@H]3CC[C@@]21C (stereo in doubt; 1) [ZANOTERONE]	–	–	ED50 (Rattus norvegicus): 15 mg/kg
C#C[C@]1(O)CCC2C3CC[C@H]4Cc5nn(S(=O)(=O)C(C)C)cc5C[C@]4(C)C3CC[C@@]21C (stereo partly specified)	> 100	–	–
C#C[C@]1(O)CCC2C3CC[C@H]4Cc5nn(S(=O)(=O)CCCC)cc5C[C@]4(C)C3CC[C@@]21C (stereo partly specified)	> 100	–	–
CC[C@]1(O)CCC2C3CC[C@H]4Cc5nn(S(C)(=O)=O)cc5C[C@]4(C)C3CC[C@@]21C (stereo partly specified)	41	inactive	–
C#C[C@]1(O)CC[C@H]2[C@@H]3CC[C@H]4Cc5nn(S(C)(=O)=O)cc5C[C@]4(C)[C@H]3CC[C@@]21C (stereo in doubt; 1)	–	inactive	–
C=C[C@]1(O)CCC2C3CC[C@H]4Cc5nn(S(C)(=O)=O)cc5C[C@]4(C)C3CC[C@@]21C (stereo partly specified)	–	inactive	ED50 [2]: 33 mg/kg
CC(C)C(=O)Nc1ccc([N+](=O)[O-])c(C(F)(F)F)c1 [FLUTAMIDE]	5	–	–
C[C@]1(O)CCC2C3CC[C@H]4Cc5nn(S(C)(=O)=O)cc5C[C@]4(C)C3CC[C@@]21C (stereo partly specified)	10	inactive	–
C[C@]12CCC3C(CC[C@H]4Cc5nn(S(C)(=O)=O)cc5C[C@]34C)C1CC[C@@H]2O (stereo partly specified)	> 100	–	–
C#C[C@]1(O)CCC2C3CC[C@H]4Cc5n[nH]cc5C[C@]4(C)C3CC[C@@]21C (stereo partly specified)	50	–	–
C[C@]12Cc3cn(S(C)(=O)=O)nc3C=C1CCC1C2CC[C@@]2(C)C1CC[C@@H]2O (stereo partly specified)	> 100	–	–
CC(C)(O)C(=O)Nc1ccc([N+](=O)[O-])c(C(F)(F)F)c1 [HYDROXYFLUTAMIDE]	4	inactive	–
C#C[C@]1(O)CCC2C3CCC4=C(Cl)c5nn(S(C)(=O)=O)cc5C[C@]4(C)C3CC[C@@]21C (stereo partly specified)	> 100	–	–
CC(O)(CS(=O)(=O)c1ccc(F)cc1)C(=O)Nc1ccc(C#N)c(C(F)(F)F)c1 (stereo unspecified) [BICALUTAMIDE]	4	–	–
C#C[C@]1(O)CCC2C3CC[C@H]4Cc5nn(S(=O)(=O)CC)cc5C[C@]4(C)C3CC[C@@]21C (stereo partly specified)	100	–	–
C[C@]12CCC3C(CC[C@H]4Cc5nn(S(C)(=O)=O)cc5C[C@]34C)C1CCC2=O (stereo partly specified)	100	inactive	–
CC(=O)O[C@]1(C(C)=O)CC[C@H]2[C@@H]3C=C(Cl)C4=CC(=O)[C@@H]5C[C@@H]5[C@]4(C)[C@H]3CC[C@@]21C [CYPROTERONE ACETATE]	18	–	–
C#C[C@]1(O)CCC2C3CCC4=Cc5nn(S(C)(=O)=O)cc5C[C@]4(C)C3CC[C@@]21C (stereo partly specified)	< 100	inactive	–
C[C@]12Cc3cn(S(C)(=O)=O)nc3C=C1CCC1C2CC[C@@]2(C)C1CC[C@]2(C)O (stereo partly specified)	16	inactive	–
C#C[C@]1(O)CC[C@H]2[C@@H]3CC[C@H]4Cc5nn(S(C)(=O)=O)cc5C[C@]4(C)[C@H]3CC[C@@]21C (stereo in doubt; 28)	–	inactive	–
